# Compound activity as filed in PubChem.
# This is a sample that favours compounds with a hit; in the whole collection about 3.6% have one here.
# FGF22 binding = binders of recombinant human FGF22 by thermal shift; Q9HCT0; SYPRO orange fluorescence; percent of sucrose octasulfate shift, DMSO zero; activity (Tm shift, normalised), % at 9.99 µM; actives 1.5% (n = 340,000);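 active = mean Tm shift, scaled 0 neutral to 100 positive control, at about 1.3% or above, every replicate too, limit read from the data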
# Target sequence (Q9HCT0 whole entry, looked up): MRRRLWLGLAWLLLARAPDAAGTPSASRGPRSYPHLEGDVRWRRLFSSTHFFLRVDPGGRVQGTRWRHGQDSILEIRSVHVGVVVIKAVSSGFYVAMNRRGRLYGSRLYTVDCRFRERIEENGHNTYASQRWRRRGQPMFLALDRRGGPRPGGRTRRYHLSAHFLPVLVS
# EBNA-1 inh = blocks EBNA-1 binding to DNA; inhibition, % at 14.8 µM; EBNA-1 DNA binding, fluorescence polarization; actives 0.34% (n = 300,000); in the data active = inhibition above about 28%
# DNA FID counter-1 = displaces DNA intercalator in HCV helicase counter-screen; DNA fluorescent intercalator displacement, fluorescence; inhibition, % at 7.9 µM; actives 0.17% (n = 290,000);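 note: 0% = vehicle and 100% = reference compound; higher means more ethidium bromide displaced from hairpin DNA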
# NR3A LBD binder = modulates the human NR3A ligand-binding domain. Tm shift relative to glycine control, % at 25 µM. NR3A LBD differential scanning fluorimetry, Tm shift; 0% = protein alone, 100% = glycine-bound protein. actives 2.5% (n = 340,000). AID 1259313;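 active = melting temperature shift of at least 10% of the positive control shift, at one fixed dose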
# NS3 helicase inh = inhibitors of Hepatitis C virus NS3 helicase. NS3 helicase DNA unwinding, Cy5 molecular beacon fluorescence. inhibition, % at 10.9 µM. actives 0.56% (n = 290,000);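 active = inhibition above the mean of all tested compounds plus 3 SD, set per campaign, cut at about 35% in these data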;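 note: 0% = DMSO wells and 100% = thioflavine S control wells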
#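 Assay system – hepatitis C virus NS3 helicase domain fragment enzyme · Buffer or medium – MOPS pH 6.5, MgCl2, DTT, Tween20, BSA · Reagent – Cy5/quencher beacon DNA duplex and ATP to start · Compound – single 10.9 µM dose · Timing – 1 h at 25 °C · Technique – Cy5 beacon fluorescence read at start and 1 h · Measure – % inhibition of unwinding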
# ZTA DNA inh = ZTA (EBV) inhibition in EBNA-1 counter-screen | P03206 | ZTA-DNA binding, fluorescence polarization | inhibition, % at 11 µM | actives 0.15% (n = 320,000) | AID 2234; in the data active = inhibition above about 33%
# Target sequence (P03206 whole entry, looked up): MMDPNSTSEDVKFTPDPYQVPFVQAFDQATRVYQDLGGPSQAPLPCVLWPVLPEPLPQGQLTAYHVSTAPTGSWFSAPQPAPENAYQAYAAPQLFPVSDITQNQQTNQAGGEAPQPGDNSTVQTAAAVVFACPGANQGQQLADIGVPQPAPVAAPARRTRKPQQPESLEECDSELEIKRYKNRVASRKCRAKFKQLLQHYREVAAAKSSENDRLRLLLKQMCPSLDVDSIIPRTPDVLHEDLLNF
# NS3 hel confirm = HCV NS3 helicase inhibition, confirmation assay; shares compounds with NS3 helicase inh; NS3 helicase DNA unwinding, Cy5 molecular beacon fluorescence; inhibition, % at 10.9 µM; actives 31% (n = 1,600); AID 1943;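 active = inhibition above the mean of all tested compounds plus 3 SD, cutoff set per campaign, cut at about 36% in these data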
# DNA FID counter-2 = displaces DNA intercalator in HCV helicase counter-screen. AID 1945. actives 4% (n = 1,600). DNA fluorescent intercalator displacement, fluorescence. shares compounds with NS3 helicase inh. inhibition, % at 7.9 µM;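 note: 0% = vehicle and 100% = reference compound; higher means more displacement of ethidium bromide from the DNA hairpin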
# DNA FID DR = displaces fluorescent intercalator from DNA, HCV helicase counter-screen. shares compounds with NS3 helicase inh. fluorescent intercalator displacement from DNA, fluorescence. IC50, µM. 120 tested, under 10 active; call rule not given here
# Active calls of the source: *; . = no result shown. Cut-off read from the data, not from the text of the source, unless noted: active = inhibition above about 37%; inactive = the rest.
SMILES,FGF22 binding,EBNA-1 inh,DNA FID counter-1,NR3A LBD binder,NS3 helicase inh,ZTA DNA inh,NS3 hel confirm,DNA FID counter-2,others
CCOC(=O)Nc1ccc([N+](=O)[O-])cc1OC,.,-12,0,1,42*,1,-12,0,
Clc1cccc(-c2sc(Nc3ccccc3)n[n+]2-c2ccccc2)c1Cl,.,4,-10,2,69*,8,9,20,
O=C(C[C@H]1C(=O)N(C2CCCCC2)C[C@@H]1Cc1ccccc1)Nc1ccccc1,0,-1,-48,-3,37*,1,-16,-28,
COc1ccc(-n2cnc3cc(NS(=O)(=O)c4ccccc4)ccc32)cc1,0,-6,-18,-32,-7,-3,.,.,
Cc1ccc(S(=O)(=O)N2CCCCC2CCNC(=O)C(=O)NCCc2ccco2)cc1 (configuration not stated),0,5,.,2,.,-3,.,.,
C[C@H](CO)N1C[C@H](C)[C@H](CN(C)S(=O)(=O)c2ccc(F)cc2)Oc2c(NS(=O)(=O)c3ccc(Cl)cc3)cccc2C1=O,0,.,.,.,.,.,.,.,
c1ccc(Cn2c(NCc3ccncc3)nc3ccccc32)cc1,0,-2,10,-4,-8,12,.,.,
CN(C)CC(=O)Nc1ccc2c(c1)[C@@H]1C[C@@H](CC(=O)NCCc3ccccc3)O[C@@H](CO)[C@@H]1O2,0,.,.,.,.,.,.,.,
CCCN1C[C@H](C)[C@@H](OC)CN(C)C(=O)c2cc(NC(=O)NC3CCCCC3)ccc2OC[C@@H]1C,0,.,.,.,.,.,.,.,
CSc1ccc(NC(=O)Nc2ccc(C(=O)NCC(=O)O)cc2)cc1,.,.,-24,15*,25,.,-27,5,
C/C=C/c1cnc2c(c1)C(=O)N([C@H](C)CO)C[C@H](C)[C@H](CN(C)C(=O)Cc1ccccn1)O2,0,.,.,.,.,.,.,.,
CC(C)c1ccc(C2CC(=O)N3CN(C)CSC3=C2C#N)cc1 (configuration not stated),.,6,-33,-24,45*,6,25,-5,
O=[N+]([O-])c1ccc(/C=C/c2ccc3cccc(O)c3n2)cc1,0,-1,-7,1,50*,22,4,7,
Cc1cc(C)n2nc(SCC(=O)Nc3ccc(F)cc3)nc2n1,0,-1,-3,1,51*,-1,-12,3,
CC(=C\c1ccco1)/C=C1/SC(=S)N(CC(=O)O)C1=O,0,3,-24,0,45*,-16,3,-1,
N#CCSc1nc2sccc2c(=O)n1-c1ccccc1,0,4,-17,-1,37*,-15,-16,6,
CCC1C/C(=C/c2ccco2)C(=O)/C(=C/c2ccco2)C1 (configuration not stated),.,5,-20,.,46*,14,77*,12,
C#CCOc1c(Cl)cc(/C=C2/C(=O)ON=C2C)cc1OCC,0,-1,-26,3,57*,-12,71*,16,
Nc1c(C(=O)NC2CCCC2)sc2nc(-c3cccs3)ccc12,.,-12,-20,-1,56*,0,-16,6,
Fc1cccc(Cl)c1C1Nc2cccc3cccc(c23)N1,0,-10,-14,-3,45*,-14,-20,31,
CC(C)C(C)(C#N)NC(=O)CSc1nc2scc(-c3ccco3)c2c(=O)n1-c1ccccc1 (configuration not stated),.,4,-20,2,36*,6,105*,4,DNA FID DR=>79
Clc1cccc(Cl)c1C1Nc2cccc3cccc(c23)N1,0,4,-13,-1,75*,-20,-33,20,
COc1ccccc1-c1ccc2n(c1=O)C[C@@H]1[C@@H](CO)[C@H](C(=O)N(C)C)N[C@H]21,0,.,.,.,.,.,.,.,
CCOc1ccc(N/C=C/C(=O)c2ccc(OC)cc2)cc1,0,4,-15,2,-12,0,.,.,
C[C@H](CO)N1C[C@H](C)[C@H](CN(C)S(=O)(=O)c2ccc(F)cc2)Oc2ncc(-c3ccncc3)cc2C1=O,0,.,.,.,.,.,.,.,
SMILES,FGF22 binding,EBNA-1 inh,DNA FID counter-1,NR3A LBD binder,NS3 helicase inh,ZTA DNA inh,NS3 hel confirm,DNA FID counter-2,others
FC(F)(F)c1cccc(NC(=S)Nc2ccc(Cl)cc2Cl)c1,.,-32,2,7,1,1,.,.,
CNC(=O)C[C@@H]1CC[C@@H]2[C@@H](COc3ccc(NC(=O)c4ccccc4OC)cc3C(=O)N2C)O1,1,.,.,.,.,.,.,.,
S=c1[nH]nc(-c2ccccc2)n1/N=C/C=C/c1ccco1,0,-5,-10,0,52*,-22,-3,9,
O=S(=O)(Cc1ccccc1)N1CCCCN2[C@H](CO)[C@H](c3ccc(-c4ccccc4)cc3)[C@@H]2C1,0,.,.,.,.,.,.,.,
COc1ccc(NC(=O)C2(c3ccc(NC(=O)c4ccc(C)cc4)cc3)CCCC2)cc1,0,3,-3,3,3,-14,.,.,
O=C1/C(=C/c2ccccn2)SC(=S)N1NS(=O)(=O)c1ccccc1,.,-3,-18,-3,-4,12,.,.,
CCOc1ccc(NC(=O)CC2SC(=O)N(c3ccccc3)C2=O)cc1 (configuration not stated),0,-14,-8,-14,38*,4,-13,9,
Cc1ccc(Cn2c(/C=C/c3ccco3)nc3ccccc32)cc1,.,13,-18,-2,43*,-4,-13,-1,
Cc1cccc(N2CCN(C(=O)c3cccc(N4C(=O)C5C6C=CC(C6)C5C4=O)c3)CC2C)c1 (configuration not stated),0,-10,-58,1,-10,-24,.,.,
COc1ccc2c3c([nH]c2c1)[C@@H](CO)N(CC1CC1)CC31CN(C(=O)NC2CCCC2)C1,0,.,.,.,.,.,.,.,
Cc1cccc(Nc2nnc(SC/C(O)=C(\C#N)c3nc4ccccc4[nH]3)s2)c1C,.,0,-15,8,48*,-2,-9,-17,
COc1ccccc1C1C2=C(CCCC2=O)N(CC(=O)O)C2=C1C(=O)CCC2,0,-12,-4,1,41*,-12,-10,14,
COc1ccc(C[C@@H]2CCn3cc(nn3)COC[C@@H](C(C)C)NC2=O)cc1,0,.,.,.,.,.,.,.,
